Reference: PMC9826235 (Chembiochem, 2022)

Tested on: monoclonal anti-HpTGEKP antibody
Format: binding, mouse
Details: gas phase complex dissociation; for TambΔSmg# / ΔGm0g# / ΔHm0g#: neutral and resting complex, Tamb 298 K, two measurement series except 02; for ΔHm0g# (approximate values in running text): text rounding of Table 3
In short: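 Test phospho-hexapeptides and monoclonal antibody, each in 200 mM ammonium acetate, were mixed at a 3:1 peptide:antibody molar ratio. The mixtures were nano-electrosprayed, and multiply charged immune complex ions underwent gas phase dissociation; an unphosphorylated hexapeptide served as control. Data were duplicate series (mean, SD), fitted with a Boltzmann sigmoid. Enthalpies came from Arrhenius and Gibbs-Helmholtz plots taken at 1/Tamb.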

Row | Substance | TambΔSmg# [kcal/mol] | ΔGm0g# | ΔHm0g# | ΔHm0g# (approximate values in running text)
1 | HpSGERP [compound 06] | -15.87 | +64.65 kJ/mol | -0.418 kcal/mol | –
2 | HpTEEKP [compound 09] | -15.93 | +64.64 kJ/mol | -0.485 kcal/mol | approx. −2.0 kJ/mol
3 | HpTGEKL [compound 07] | -15.82 | +64.69 kJ/mol | -0.363 kcal/mol | –
4 | HpTGEKP [compound 01] | -15.8 | +64.75 kJ/mol | -0.33 kcal/mol | –
5 | HpTGERP [compound 02] | -15.74 | +64.79 kJ/mol | -0.261 kcal/mol | –
6 | HpTGKKP [compound 05] | -15.06 | +64.84 kJ/mol | +1.81 kJ/mol | approx. +0.3 kJ/mol
7 | HpTREKP [compound 10] | -15.43 | +64.83 kJ/mol | +0.28 kJ/mol | ~+1.8 kJ/mol
